In brackets after ≈: the same amount, converted by molar mass. Activity calls are given as the source filed them. No cut-off for these calls is given here.
Tests used:
[1] = Cytotoxicity against human Col1 cells; format: functional; details: read-out: ED50 (the source's name)
[2] = Cytotoxicity against human MEL-2 cells; format: functional; details: MEL2, read-out: ED50 (the source's name)
ZR-75-1 = experiment: Cytotoxicity against human ZR-75-1 cells; format: functional; details: read-out: ED50 (the source's name)
P388 = experiment: Cytotoxicity against mouse P388 cells; format: functional; details: read-out: ED50 (the source's name)
KB [3] = experiment: Cytotoxicity against human KB cells; format: functional; details: read-out: ED50 (the source's name)
KB [4] = experiment: Cytotoxicity against vinblastine-resistant human KB cells; format: functional; details: read-out: ED50 (the source's name)
Outline: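 The vinblastine-resistant KB-V1 line was tested both with and without added vinblastine in the cultured tumour-cell cytotoxicity panel. Results are reported as ED50.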

LNCaP = experiment: Cytotoxicity against human LNCAP cells; format: functional; details: read-out: ED50 (the source's name)
Penicillium oxalicum [5] = experiment: Antimicrobial activity against Penicillium oxalicum at 10 ug; format: functional; details: for zone of inhibition at 10 µg/disc: read-out: IZ
Outline: (§1)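 Direct bioautography: each compound is spotted onto TLC plates and the solvent evaporated. The test organism is then grown directly on the plate. Growth inhibition is scored at the spot as active (+) or very active (++). Where a number is given, it is the radius in mm of the inhibition zone around the spot.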

Bacillus subtilis [6] = experiment: Antimicrobial activity against Bacillus subtilis at 10 ug; format: functional, organism-based; outline: as §1
Penicillium oxalicum [7] = experiment: Antimicrobial activity against Penicillium oxalicum at 0.01 ug; format: functional; outline: as §1
[8] = Inhibition of PKC
[9] = Cytotoxicity against human BCA1 cells; format: functional; details: read-out: ED50 (the source's name)
[10] = Cytotoxicity against human U373 cells; format: functional, U-373MG ATCC; details: U373 MG, read-out: ED50 (the source's name)
Penicillium oxalicum [11] = experiment: Antimicrobial activity against Penicillium oxalicum at 0.1 ug; format: functional; details: for zone of inhibition at 0.1 µg/disc: read-out: IZ; outline: as §1
Escherichia coli [12] = experiment: Antimicrobial activity against Escherichia coli at 1 ug; format: functional, organism-based; outline: as §1
Micrococcus luteus [13] = experiment: Antimicrobial activity against Micrococcus luteus at 10 ug; format: functional, organism-based; outline: as §1
Escherichia coli [14] = experiment: Antimicrobial activity against Escherichia coli at 5 ug; format: functional, organism-based; outline: as §1
Bacillus subtilis [15] = experiment: Antimicrobial activity against Bacillus subtilis at 1 ug; format: functional, organism-based; outline: as §1
HT-1080 = experiment: Cytotoxicity against human HT1080 cells; format: functional; details: read-out: ED50 (the source's name)
Plasmodium falciparum = experiment: Antimalarial activity against chloroquine-sensitive Plasmodium falciparum D6 at 10 ug/ml; format: functional
Penicillium oxalicum [16] = experiment: Antimicrobial activity against Penicillium oxalicum at 1 ug; format: functional; details: for zone of inhibition at 1 µg/disc: read-out: IZ; outline: as §1
Escherichia coli [17] = experiment: Antimicrobial activity against Escherichia coli at 10 ug; format: functional, organism-based; outline: as §1
Monocyte [18] = experiment: Inhibition of LPS-stimulated IL1 production in human monocytes; format: functional, cell-based
Monocyte [19] = experiment: Inhibition of IL1 biosynthesis in human monocytes; format: functional, cell-based
KB [20] = experiment: Cytotoxicity against vinblastine-sensitive human KB cells; format: functional; details: read-out: ED50 (the source's name)
Escherichia coli [21] = experiment: Antimicrobial activity against Escherichia coli at 0.1 ug; format: functional, organism-based; outline: as §1
A-431 = experiment: Cytotoxicity against human A431 cells; format: functional; details: read-out: ED50 (the source's name)
Penicillium oxalicum [22] = experiment: Antimicrobial activity against Penicillium oxalicum at 5 ug; format: functional; details: for zone of inhibition at 5 µg/disc: read-out: IZ; outline: as §1
Bacillus subtilis [23] = experiment: Antimicrobial activity against Bacillus subtilis at 5 ug; format: functional, organism-based; outline: as §1
Micrococcus luteus [24] = experiment: Antimicrobial activity against Micrococcus luteus at 1 ug; format: functional, organism-based; outline: as §1
Micrococcus luteus [25] = experiment: Antimicrobial activity against Micrococcus luteus at 5 ug; format: functional, organism-based; outline: as §1
Lu1 = experiment: Cytotoxicity against human Lu1 cells; format: functional; details: read-out: ED50 (the source's name)
[26] = tested on: Mycobacterium tuberculosis; experiment: Antimycobacterial activity against Mycobacterium tuberculosis at 128 uM; format: functional, organism-based
Mycobacterium avium = experiment: Antimycobacterial activity against Mycobacterium avium at 128 uM; format: functional, organism-based
[27] = molecular target: Human immunodeficiency virus type 1 reverse transcriptase (Human immunodeficiency virus 1) (UniProt Q72547); experiment: Inhibition of HIV1 RT at 200 uM
Outline: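 HIV-1 reverse transcriptase inhibition was measured in an ELISA-based system.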

Micrococcus luteus [28] = experiment: Antimicrobial activity against Micrococcus luteus at 0.1 ug; format: functional, organism-based; outline: as §1
Penicillium oxalicum [29] = experiment: Antimicrobial activity against Penicillium oxalicum at 0.8 ug; format: functional; details: read-out: IZ; outline: as §1
Penicillium oxalicum [30] = experiment: Antimicrobial activity against Penicillium oxalicum at 1.6 ug; format: functional; details: read-out: IZ; outline: as §1
[31] = Inhibition of TK assessed as residual activity at 200 ug/ml
Outline: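 The enzyme was tyrosine kinase p56lck, with test compounds at 200 μg/mL. The read-out is the remaining enzyme activity.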

Bacillus subtilis [32] = experiment: Antimicrobial activity against Bacillus subtilis at 0.1 ug; format: functional, organism-based; outline: as §1

Row | SMILES | EC50 (ZR-75-1) [µg/mL] | EC50 (KB [3]) [µg/mL] | EC50 (KB [4]) [µg/mL] | EC50 (LNCaP) [µg/mL] | zone of inhibition at 10 µg/disc (Penicillium oxalicum [5]) [mm] | Activity (Bacillus subtilis [6]) | Activity (Penicillium oxalicum [7]) | IC50 [8] [nM] | zone of inhibition at 0.1 µg/disc (Penicillium oxalicum [11]) [mm] | Activity (Escherichia coli [12]) | Activity (Micrococcus luteus [13]) | Activity (Escherichia coli [14]) | Activity (Bacillus subtilis [15]) | Activity (Plasmodium falciparum) [%] | zone of inhibition at 1 µg/disc (Penicillium oxalicum [16]) [mm] | Activity (Escherichia coli [17]) | EC50 (KB [20]) [µg/mL] | Activity (Bacillus subtilis [23]) | Activity (Micrococcus luteus [24]) | Activity (Micrococcus luteus [25]) | further results
1 | CCCCC1=C(Br)C(=C(Br)Br)OC1=O | 8.6 (≈ 22.1 µM) | > 20 | > 20 | 9.3 (≈ 23.9 µM) | 11 | Active | inactive | ≥ 200000 | 1 | inactive | Active | Active | inactive | >50 | 8 | Active | > 20 | Active | inactive | Active | EC50 [1]: 12.4 µg/mL (≈ 31.9 µM); EC50 [2]: 4.2 µg/mL (≈ 10.8 µM); EC50 (P388): > 5 µg/mL; EC50 [9]: 6.4 µg/mL (≈ 16.5 µM); EC50 [10]: > 20 µg/mL; EC50 (HT-1080): > 20 µg/mL; IC50 (Monocyte [18]): 1800 nM; IC50 (Monocyte [19]): 3000 nM; Activity (Escherichia coli [21]): inactive; EC50 (A-431): 10.5 µg/mL (≈ 27 µM); zone of inhibition at 5 µg/disc (Penicillium oxalicum [22]): 13 mm
2 | CCC[C@@H](OC(C)=O)C1=C(Br)/C(=C/Br)OC1=O | 1.6 (≈ 4.35 µM) | 0.8 (≈ 2.17 µM) | 1 (≈ 2.72 µM) | 0.5 (≈ 1.36 µM) | 16 | Active | inactive | 67000 | 7 | inactive | Active | inactive | Active | >50 | 11 | Active | 2.1 (≈ 5.71 µM) | Active | Active | Active | EC50 (Lu1): 1.7 µg/mL (≈ 4.62 µM); Activity [26]: inactive; IC50 (Mycobacterium avium): 350000 nM; Activity [27]: inactive; Activity (Micrococcus luteus [28]): inactive; IC50 (Monocyte [18]): 1300 nM; IC50 (Monocyte [19]): 3000 nM; Activity (Escherichia coli [21]): inactive; zone of inhibition at 5 µg/disc (Penicillium oxalicum [22]): 15 mm
3 | Clc1ccc(COC(Cn2ccnc2)c2ccc(Cl)cc2Cl)c(Cl)c1 (stereo not drawn) [MICONAZOLE] |  |  |  |  |  |  |  |  |  |  |  |  |  |  |  |  |  |  |  |  | zone of inhibition at 0.8 µg/disc (Penicillium oxalicum [29]): 3 mm; zone of inhibition at 1.6 µg/disc (Penicillium oxalicum [30]): 5 mm
4 | CCC[C@@H](O)C1=C(Br)/C(=C/Br)OC1=O | < 0.1 | 0.4 (≈ 1.23 µM) | 0.1 (≈ 0.307 µM) | 0.2 (≈ 0.614 µM) | 27 | Active | inactive | 76000 | 6 | Active | Active | Active | Active | >50 | 20 | Active | 3.4 (≈ 10.4 µM) | Active | Active | Active | EC50 (Lu1): 0.3 µg/mL (≈ 0.92 µM); Activity [26]: inactive; Activity [31]: 3.4%; IC50 (Mycobacterium avium): 350000 nM; Activity (Bacillus subtilis [32]): Active; Activity [27]: inactive; Activity (Micrococcus luteus [28]): inactive; IC50 (Monocyte [18]): 600 nM; IC50 (Monocyte [19]): 1500 nM; zone of inhibition at 5 µg/disc (Penicillium oxalicum [22]): 26 mm
5 | CCC[C@@H](OC(C)=O)C1=C(Br)[C@@](CI)(OC)OC1=O | 7.9 (≈ 17.7 µM) | 2.4 (≈ 5.37 µM) | 7.1 (≈ 15.9 µM) | 12.9 (≈ 28.9 µM) |  | inactive |  |  |  | inactive | Active | inactive | inactive | >50 |  | inactive | 4.1 (≈ 9.17 µM) | inactive | inactive | Active | EC50 (Lu1): > 20 µg/mL; Activity [26]: inactive; Activity (Penicillium oxalicum [5]): inactive; IC50 (Mycobacterium avium): 350000 nM; Activity (Bacillus subtilis [32]): inactive; Activity [27]: inactive; Activity (Penicillium oxalicum [11]): inactive; Activity (Micrococcus luteus [28]): inactive; Activity (Penicillium oxalicum [16]): inactive; Activity (Escherichia coli [21]): inactive; Activity (Penicillium oxalicum [22]): inactive
